Active and inactive are the calls of the source. The calls are words filed in the database; no cut-off is given here.
Assays:
[1] = target: T1, DNA (cytosine-5)-methyltransferase 1 (Homo sapiens, UniProt P26358); experiment: Inhibition of human recombinant DNMT1 expressed in Sf9 cells assessed as incorporation of [3H]S-adenosyl methionine into hemimethylated oligonucleotide substrate after 3 hrs by scintillation counting
[2] = target: T1, DNA (cytosine-5)-methyltransferase 1; experiment: Inhibition of human recombinant DNMT1 expressed in Sf9 cells assessed as remaining activity at 2 mM after 3 hrs by scintillation counting in presence of [3H]S-adenosyl methionine
How it was run: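 Single-point screen at 2 mM (compounds in DMSO, DMSO control) against 500 nM Sf9-expressed human DNMT1, hemimethylated oligo 0.4 μM, 0.7 μM [3H]AdoMet, pH 7.5 Tris buffer, 37 °C for 3 h; filter-bound tritium counted. Relative enzyme activity (% of control) as mean of three measurements with SD; inhibition >20% scored positive.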

[3] = target: T1, DNA (cytosine-5)-methyltransferase 1; experiment: Competitive inhibition of human recombinant DNMT1 expressed in Sf9 cells using [3H]S-adenosyl methionine as substrate at 150 uM after 1 hr by scintillation counting
How it was run: (§1)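 Mode-of-inhibition assay: standard DNMT1 filter assay (500 nM enzyme) modified with inhibitor fixed at 150 μM and 1 h at 37 °C; either [3H]SAM or the oligo substrate concentration increased while the other held. Activity with inhibitor under standard conditions set as 100% inhibition; curves interpreted by the Lai and Wu model.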

[4] = target: T1, DNA (cytosine-5)-methyltransferase 1; experiment: Non-competitive inhibition of human recombinant DNMT1 expressed in Sf9 cells using oligonucleotide as substrate after 1 hr by scintillation counting; how it was run: as §1
[5] = test system: HCT-116; experiment: Antiproliferative activity against human HCT116 cells after 72 hrs by trypan blue staining; assay type: functional; details: HCT-116, 72 h
How it was run: (§2)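 HCT116 colon carcinoma cells incubated 72 h with test compound at 300, 500 and 750 μM, azacytidine 1 μM as positive control, DMSO alone as control.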

[6] = target: T1, DNA (cytosine-5)-methyltransferase 1; experiment: Selectivity ratio of IC50 for procaine to compound for human recombinant DNMT1 expressed in Sf9 cells assessed as incorporation of [3H]S-adenosyl methionine into hemimethylated oligonucleotide substrate after 3 hrs by scintillation counting
[7] = test system: HCT-116; experiment: Antiproliferative activity against human HCT116 cells assessed as growth inhibition by measuring proliferation rate after 72 hrs by trypan blue staining; assay type: functional, cell-based; how it was run: as §2
[8] = test system: HCT-116; experiment: Antiproliferative activity against human HCT116 cells assessed as growth inhibition by measuring doubling time after 72 hrs by trypan blue staining; assay type: functional, cell-based; how it was run: as §2

T1 sequence (P26358 whole entry): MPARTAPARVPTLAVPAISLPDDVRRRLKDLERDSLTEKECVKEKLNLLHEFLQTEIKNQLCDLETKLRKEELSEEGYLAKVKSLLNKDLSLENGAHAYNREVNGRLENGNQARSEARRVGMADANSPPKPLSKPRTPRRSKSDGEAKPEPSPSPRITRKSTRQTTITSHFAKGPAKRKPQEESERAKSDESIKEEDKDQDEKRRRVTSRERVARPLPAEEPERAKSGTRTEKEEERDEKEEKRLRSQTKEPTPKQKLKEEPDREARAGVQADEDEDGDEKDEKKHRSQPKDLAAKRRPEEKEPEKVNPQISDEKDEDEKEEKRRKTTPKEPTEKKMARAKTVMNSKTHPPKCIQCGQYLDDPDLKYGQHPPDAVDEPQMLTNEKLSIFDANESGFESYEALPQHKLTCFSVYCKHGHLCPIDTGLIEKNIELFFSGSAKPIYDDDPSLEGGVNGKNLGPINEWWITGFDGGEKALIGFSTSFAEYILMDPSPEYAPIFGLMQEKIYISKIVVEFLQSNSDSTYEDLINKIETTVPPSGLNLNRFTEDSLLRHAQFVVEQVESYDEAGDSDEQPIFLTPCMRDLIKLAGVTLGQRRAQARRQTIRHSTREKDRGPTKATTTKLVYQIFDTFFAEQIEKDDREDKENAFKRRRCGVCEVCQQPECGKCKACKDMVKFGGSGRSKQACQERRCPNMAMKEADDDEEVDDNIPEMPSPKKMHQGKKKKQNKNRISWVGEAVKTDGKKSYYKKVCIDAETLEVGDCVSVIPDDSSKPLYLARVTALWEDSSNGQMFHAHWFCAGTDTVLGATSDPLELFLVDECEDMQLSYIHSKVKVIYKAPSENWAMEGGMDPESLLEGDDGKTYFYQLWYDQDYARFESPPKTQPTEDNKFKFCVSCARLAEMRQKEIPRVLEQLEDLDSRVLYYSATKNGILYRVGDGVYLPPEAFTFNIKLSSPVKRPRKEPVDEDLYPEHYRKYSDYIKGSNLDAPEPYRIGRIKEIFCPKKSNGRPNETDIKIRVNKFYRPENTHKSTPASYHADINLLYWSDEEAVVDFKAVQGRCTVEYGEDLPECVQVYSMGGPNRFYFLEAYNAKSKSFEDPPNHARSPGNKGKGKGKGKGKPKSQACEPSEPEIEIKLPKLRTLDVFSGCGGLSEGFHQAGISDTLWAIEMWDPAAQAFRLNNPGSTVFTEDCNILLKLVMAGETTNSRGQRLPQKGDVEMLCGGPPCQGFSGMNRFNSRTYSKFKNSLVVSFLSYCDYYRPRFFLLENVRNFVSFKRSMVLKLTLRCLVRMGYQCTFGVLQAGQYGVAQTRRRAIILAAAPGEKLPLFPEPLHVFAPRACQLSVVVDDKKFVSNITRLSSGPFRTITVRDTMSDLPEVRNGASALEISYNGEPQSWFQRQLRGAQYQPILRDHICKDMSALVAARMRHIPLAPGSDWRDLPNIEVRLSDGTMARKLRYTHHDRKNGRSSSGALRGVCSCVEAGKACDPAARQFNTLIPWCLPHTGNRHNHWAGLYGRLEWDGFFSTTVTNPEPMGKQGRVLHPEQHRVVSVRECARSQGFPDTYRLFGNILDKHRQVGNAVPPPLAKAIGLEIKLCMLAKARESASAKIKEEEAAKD

Structure (SMILES) | Activity [2] | other results
CN1CC2ON=C(c3ccc([N+](=O)[O-])cc3)C2C1 (configuration not stated) | 34.9% | –
CN1CC2ON=C(Cc3ccc(N)cc3)C2C1 (configuration not stated) | 3.3% | –
CN1CC2ON=C(Cc3ccccc3)C2C1 (configuration not stated) | 84% | –
CN1CC2ON=C(c3ccccc3)C2C1 (configuration not stated) | inactive | –
CN1CC2ON=C(c3ccc(C(=O)O)cc3)C2C1 (configuration not stated) | inactive | –
COc1ccc(C2=NOC3CN(C)CC23)cc1 (configuration not stated) | 95.6% | –
COc1ccc(CC2=NOC3CN(C)CC23)cc1 (configuration not stated) | 1.7% | IC50 [1]: 1130 µM
CN1CC2ON=C(c3ccc(O)cc3)C2C1 (configuration not stated) | inactive | –
CN1CC2ON=C(Cc3ccc([N+](=O)[O-])cc3)C2C1 (configuration not stated) | 3.8% | IC50 [1]: 310 µM
CN1CC2ON=C(c3ccc(N)cc3)C2C1 (configuration not stated) | 5.1% | IC50 [1]: 570 µM
O=[N+]([O-])c1ccc(C2=NC[C@H](CN3CCCC3)O2)cc1 | – | growth inhibition (GI) [7]: inactive; growth inhibition (GI) [8]: inactive

More lines, main results first:

Activity [2] | Structure (SMILES) | other results
0.3% | CN(C)CC1CC(c2ccc([N+](=O)[O-])cc2)=NO1 (configuration not stated) | IC50 [1]: 150 µM; inhibition [3]: Active; inhibition [4]: Active; GI50 [5]: 360 µM; Ratio IC50 [6]: 10
14.8% | CN(C)CC1CC(Cc2ccc([N+](=O)[O-])cc2)=NO1 (configuration not stated) | IC50 [1]: 1600 µM
90.6% | Cc1ccc(S(=O)(=O)Oc2ccc(C3=NOC(CN(C)C)C3)cc2)cc1 (configuration not stated) | –
3.3% | COc1ccc(C2=NOC(CN(C)C)C2)cc1 (configuration not stated) | –
17.1% | CN(C)CC1CC(Cc2ccccc2)=NO1 (configuration not stated) | –
inactive | O=C(O)[C@H](Cc1c[nH]c2ccccc12)N1C(=O)c2ccccc2C1=O | –
0.5% | Nc1ncnc2c1ncn2[C@@H]1O[C@H](CSCC[C@H](N)C(=O)O)[C@@H](O)[C@H]1O | –
20.2% | CN(C)CC1CC(c2ccc(N)cc2)=NO1 (configuration not stated) | IC50 [1]: 270 µM
inactive | COc1ccc(CC2=NOC(CN(C)C)C2)cc1 (configuration not stated) | –
inactive | CN(C)CC1CC(c2ccccc2)=NO1 (configuration not stated) | –
23% | CN(C)CC1CC(c2ccc(C(=O)O)cc2)=NO1 (configuration not stated) | –
inactive | CCN(CC)CCOC(=O)c1ccc(N)cc1 | –
28.3% | CN(C)CC1CC(Cc2ccc(N)cc2)=NO1 (configuration not stated) | –
88% | CN(C)CC1CC(c2ccc(O)cc2)=NO1 (configuration not stated) | –
18.6% | Cc1ccc(S(=O)(=O)Oc2ccc(C3=NOC4CN(C)CC34)cc2)cc1 (configuration not stated) | –

— ChEMBL document CHEMBL1914404, “Synthesis and biochemical evaluation of δ(2)-isoxazoline derivatives as DNA methyltransferase 1 inhibitors” (J Med Chem, 2011)
